In PMC2846203 (Journal of natural products, 2010):
Read-outs that look alike come from different tables or passages of the source. Marks after values point to notes of the source that are not given here.

Assays:
mice [1] = details: mouse, cited from earlier work
mice [2] = details: mouse, cited from earlier work; remark: listed apart in the source
α4β2 nAChR = α4β2 nAChR (Rattus norvegicus, UniProt P09483+P12390); test: [3H]epibatidine binding assay; details: ratio of Ki values
mice [3] = details: mouse, cited from earlier work; remark: listed apart in the source
mice [4] = details: mouse, cited from earlier work; remark: listed apart in the source
mice [5] = test: antagonism of nicotine-induced antinociception, hot-plate test; format: in vivo, mouse; details: for times more potent as an antagonist than varenicline in the hot-plate test: ratio of AD50 values
mice [6] = test: spontaneous activity; format: in vivo, mouse; details: ratio of ED50 values
mice [7] = test: tail-flick test; format: in vivo, mouse
Method in brief: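 D'Amour–Smith tail-flick in mice. Racemic hydrochloride test compound given s.c., with testing 5 min later. %MPE = [(test−control)/(10−control)]×100. 8–12 mice per dose, minimum four doses; ED50 with confidence limits from the dose-response curve.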

mice [8] = test: hot-plate test; format: in vivo, mouse
Method in brief: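 Mice in a 10 cm glass cylinder on a 55.0 °C hot plate. Two control latencies, at least 10 min apart, per mouse; normal latency 8–12 sec. Endpoint: jumping or paw licking. Eight mice per dose got racemic hydrochloride test compound s.c. and were tested 5 min later. %MPE = [(test−control)/(40−control)]×100; ED50 from dose-response curve.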

mice [9] = test: hypothermia; format: in vivo, mouse; details: ratio of ED50 values
Method in brief: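 Mouse rectal temperature read by thermistor probe (inserted 24 mm) and digital thermometer, just before and 30 min after s.c. saline or racemic hydrochloride test compound. Change in temperature calculated for each mouse.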

mice [10] = test: antagonism of nicotine-induced antinociception, tail-flick test; format: in vivo; details: Mus musculus, sc, read-out: AD50 (µg/kg) tail-flick
mice [11] = details: mouse; antagonism of nicotine-induced antinociception; cited from earlier work
mice [12] = details: mouse; antagonism of nicotine-induced antinociception; cited from earlier work; remark: listed apart in the source

Chain of α4β2 nAChR (P12390 25-500): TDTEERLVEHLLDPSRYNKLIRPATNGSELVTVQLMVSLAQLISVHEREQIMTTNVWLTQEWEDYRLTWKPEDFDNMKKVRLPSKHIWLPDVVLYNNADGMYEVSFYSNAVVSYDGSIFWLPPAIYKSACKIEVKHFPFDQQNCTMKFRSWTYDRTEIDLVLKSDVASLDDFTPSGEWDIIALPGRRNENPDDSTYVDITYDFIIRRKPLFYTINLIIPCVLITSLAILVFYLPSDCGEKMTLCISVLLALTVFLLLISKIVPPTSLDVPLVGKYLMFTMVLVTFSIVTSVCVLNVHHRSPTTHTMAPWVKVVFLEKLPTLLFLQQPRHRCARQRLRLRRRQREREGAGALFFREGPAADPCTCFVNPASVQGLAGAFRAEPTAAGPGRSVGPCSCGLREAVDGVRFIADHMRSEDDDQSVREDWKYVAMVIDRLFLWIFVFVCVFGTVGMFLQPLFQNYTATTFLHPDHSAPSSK
Chain of α4β2 nAChR (P09483 31-630): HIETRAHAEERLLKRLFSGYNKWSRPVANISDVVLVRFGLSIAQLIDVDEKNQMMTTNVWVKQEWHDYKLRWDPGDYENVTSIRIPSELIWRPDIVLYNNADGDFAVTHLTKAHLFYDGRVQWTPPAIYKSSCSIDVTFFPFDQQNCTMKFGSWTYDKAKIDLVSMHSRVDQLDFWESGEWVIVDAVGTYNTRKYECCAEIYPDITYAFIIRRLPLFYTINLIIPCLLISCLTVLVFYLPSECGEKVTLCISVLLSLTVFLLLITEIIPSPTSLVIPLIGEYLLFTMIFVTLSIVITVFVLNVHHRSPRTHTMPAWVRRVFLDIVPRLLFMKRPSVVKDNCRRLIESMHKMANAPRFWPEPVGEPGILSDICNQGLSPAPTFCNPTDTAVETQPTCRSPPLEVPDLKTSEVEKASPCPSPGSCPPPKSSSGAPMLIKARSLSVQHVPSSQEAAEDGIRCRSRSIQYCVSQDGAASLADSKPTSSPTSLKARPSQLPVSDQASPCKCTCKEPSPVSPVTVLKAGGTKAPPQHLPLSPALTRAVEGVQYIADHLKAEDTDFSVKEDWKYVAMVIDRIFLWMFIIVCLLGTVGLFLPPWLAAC

For `Clc1ncc([C@H]2C[C@@H]3CC[C@H]2N3)cc1-c1ccccc1` [5a], the ED50 mg/kg hypothermia (mice [1]; (confidence limits)) is listed as 0.4 ^g (0.1–0.9) mg/kg, the ED50 mg/kg hot-plate (mice [2]; (confidence limits)) is listed as 1.0 ^g (0.5–2.0) mg/kg and the “times higher affinity at the α4β2 nAChR than nicotine” value (α4β2 nAChR) is listed as 71 times. For the same compound, the “times higher affinity at the α4β2 nAChR than varenicline” value (α4β2 nAChR) was 6 times, the ED50 mg/kg tail-flick (mice [3]; (confidence limits)) was 0.7 ^g (0.5–1.0) mg/kg and the “ED50 mg/kg spontaneous activity” value (mice [4]; (confidence limits)) was 0.35 ^g (0.2–0.85) mg/kg.

For `Fc1cccc(-c2cc([C@H]3C[C@@H]4CC[C@H]3N4)cnc2Cl)c1` [5c, 3′-(3-Fluorophenyl)epibatidine], the “times more potent as an antagonist than varenicline in the hot-plate test” value (from here on “times more potent”) (mice [5]) was 5.5 times.

With `Clc1cccc(-c2cc([C@H]3C[C@@H]4CC[C@H]3N4)cnc2Cl)c1` [5e, 3′-(3-Chlorophenyl)epibatidine] the “selectivity for α4β2 nAChR relative to α7 nAChR” value (α4β2 nAChR) was “greater than 2000 fold” and the “times more potent” value (mice [5]) was 5.9 times.

For `Nc1cccc(-c2cc([C@H]3C[C@@H]4CC[C@H]3N4)cnc2Cl)c1` [5j, 3′-(3-Aminophenyl)epibatidine], the “times weaker than epibatidine (1), spontaneous activity” value (mice [6]) was 30 times, the “times weaker than epibatidine (1), tail-flick” value (mice [7]; ratio of ED50 values) was 57 times and the “times weaker than epibatidine (1), hot-plate” value (mice [8]; ratio of ED50 values) was 75 times. The “times weaker than epibatidine (1), hypothermia” value (mice [9]) was 76 times, the “AD50 (µg/kg) hot-plate” value (mice [5]; mouse, antagonism of nicotine-induced antinociception, (confidence limits)) was 26 (5–90) µg/kg and the “times more potent” value (mice [5]) was 18 times.

`COc1ccc(-c2cc([C@H]3C[C@@H]4CC[C@H]3N4)cnc2Cl)cc1` [5k, 3′-(4-Methoxylphenyl)epibatidine] gave an ED50 (mice [10]) of 10 µg/kg.

For `CN(C)c1cccc(-c2cc([C@H]3C[C@@H]4CC[C@H]3N4)cnc2Cl)c1` [5m, 3′-(3-Dimethylaminophenyl)epibatidine], the “agonist activity in the tail-flick test” value (mice [7]; mouse) was “did not have agonist activity” and the “agonist activity in the hot-plate test” value (mice [8]; mouse) was “did not have agonist activity”.

For `Clc1ccc([C@@H]2C[C@H]3CC[C@@H]2N3)cn1` [(+)-epibatidine, epibatidine], the ED50 mg/kg tail-flick (mice [3]) is listed as 0.0061 ^e mg/kg.

For `Clc1ccc([C@@H]2C[C@H]3CC[C@@H]2N3)cn1` [(−)-epibatidine, epibatidine], the ED50 mg/kg tail-flick (mice [3]) is listed as 0.0066 ^e mg/kg.

In the case of `c1cnc2cc3c(cc2n1)[C@@H]1CNC[C@H]3C1` [varenicline, reference compound], the ED50 mg/kg hypothermia (mice [1]) is listed as 2.8 mg/kg, the “AD50 (µg/kg) hot-plate” value (mice [11]) is listed as 470 µg/kg and the “agonist activity in the hot-plate test” value (mice [2]) is listed as “inactive”. For the same compound, the “AD50 (µg/kg) tail-flick” value (mice [12]) was 0.2 µg/kg, the “agonist activity in the tail-flick test” value (mice [3]) was “inactive” and the “ED50 mg/kg spontaneous activity” value (mice [4]) was 2.1 mg/kg.
